Source: ChEMBL document CHEMBL4400582, “Identification of Imidazo[1,2-b]pyridazine Derivatives as Potent, Selective, and Orally Active Tyk2 JH2 Inhibitors” (ACS Med Chem Lett, 2019)
pIC50, pKi: −log10 of the molar value. Converted amounts (≈) assume the structure as drawn. The source made the active and inactive calls. No cut-off for these calls is given here.

Columns and labels:
[1] = molecular target: T1, Non-receptor tyrosine-protein kinase TYK2 (Homo sapiens, UniProt P29597); experiment: Inhibition of fluorescein-labeled kinase tracer binding to His-TVMV-fused TYK2 JH2 domain (575 to 869 residues) (unknown origin) measured after 90 mins by HTRF assay
T1 sequence (P29597 whole entry, the tested form may be a part): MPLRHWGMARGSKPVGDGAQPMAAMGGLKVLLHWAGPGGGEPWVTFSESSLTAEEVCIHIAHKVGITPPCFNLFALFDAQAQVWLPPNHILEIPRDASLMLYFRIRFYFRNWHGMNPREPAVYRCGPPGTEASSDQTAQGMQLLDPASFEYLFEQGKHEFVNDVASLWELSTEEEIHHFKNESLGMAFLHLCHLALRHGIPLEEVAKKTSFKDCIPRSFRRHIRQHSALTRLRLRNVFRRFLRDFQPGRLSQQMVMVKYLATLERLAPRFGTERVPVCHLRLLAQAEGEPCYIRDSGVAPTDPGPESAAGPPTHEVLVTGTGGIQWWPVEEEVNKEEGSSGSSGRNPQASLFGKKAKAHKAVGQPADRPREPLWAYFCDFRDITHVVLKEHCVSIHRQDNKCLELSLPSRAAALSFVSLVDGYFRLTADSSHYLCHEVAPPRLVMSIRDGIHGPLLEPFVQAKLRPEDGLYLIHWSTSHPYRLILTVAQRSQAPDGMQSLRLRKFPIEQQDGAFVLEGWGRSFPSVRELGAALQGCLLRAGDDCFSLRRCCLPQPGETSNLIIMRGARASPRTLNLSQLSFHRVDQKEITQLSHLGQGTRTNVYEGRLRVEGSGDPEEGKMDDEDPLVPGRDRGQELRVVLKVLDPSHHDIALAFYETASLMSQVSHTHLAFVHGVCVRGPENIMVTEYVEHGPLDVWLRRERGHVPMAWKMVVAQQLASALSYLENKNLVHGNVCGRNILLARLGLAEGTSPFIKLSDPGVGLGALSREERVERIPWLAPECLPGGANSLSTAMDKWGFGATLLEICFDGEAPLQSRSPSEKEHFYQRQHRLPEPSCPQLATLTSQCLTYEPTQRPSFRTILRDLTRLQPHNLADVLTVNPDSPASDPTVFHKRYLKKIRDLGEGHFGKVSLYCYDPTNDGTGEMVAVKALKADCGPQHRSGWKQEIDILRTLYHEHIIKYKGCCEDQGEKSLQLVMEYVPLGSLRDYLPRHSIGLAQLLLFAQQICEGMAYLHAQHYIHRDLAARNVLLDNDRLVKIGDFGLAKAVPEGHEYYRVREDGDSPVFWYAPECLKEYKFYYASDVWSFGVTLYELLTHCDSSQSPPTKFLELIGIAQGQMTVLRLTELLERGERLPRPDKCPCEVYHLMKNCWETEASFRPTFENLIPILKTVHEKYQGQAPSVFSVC

[2] = Stability in rat liver microsomes assessed as parent compound remaining; format: ADME, Microsome
Outline: (§1)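 Compound was incubated 10 min with human, rat or mouse liver microsomes. Parent remaining is reported as percent.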

[3] = molecular target: T1, Non-receptor tyrosine-protein kinase TYK2; experiment: Inhibition of TYK2 JH2 domain in IFNalpha/IL23-stimulated human Kit225 cells by luciferase reporter assay
[4] = molecular target: T1, Non-receptor tyrosine-protein kinase TYK2; experiment: Inhibition of TYK2 JH2 domain in human whole blood assessed as decrease in IFNalpha/IL2-induced STAT phosphorylation preincubated for 1 hr followed by IFNalpha/IL2 stimulation and measured after 15 mins by fluorescence assay; format: tissue-based
[5] = Stability in mouse liver microsomes assessed as parent compound remaining; format: ADME, Microsome; outline: as §1
[6] = Stability in human liver microsomes assessed as parent compound remaining; format: ADME, Microsome; outline: as §1
[7] = Oral bioavailability in mouse at 10 mg/kg; format: ADME, organism-based; conditions: in vivo
Outline: (§2)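 Oral PK in the listed species. Vehicle 5:5:90 TPGS/EtOH/PEG300. An IV arm was dosed at 2 mg/kg.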

[8] = AUC (0 to 24 hrs) in cynomolgus monkey at 10 mg/kg, po; format: ADME, organism-based, Macaca fascicularis; set-up: time < 24 hr, dose 10 mg/kg, route oral; conditions: in vivo; outline: as §2
[9] = Cmax in cynomolgus monkey at 10 mg/kg, po; format: ADME, organism-based, Macaca fascicularis; set-up: dose 10 mg/kg, route oral; conditions: in vivo; outline: as §2
[10] = AUC (0 to 24 hrs) in mouse at 10 mg/kg, po; format: ADME, organism-based; set-up: time < 24 hr, dose 10 mg/kg, route oral; conditions: in vivo; outline: as §2
[11] = Oral bioavailability in dog at 10 mg/kg; format: ADME, organism-based, Canis lupus familiaris; conditions: in vivo; outline: as §2
[12] = Clearance in rat at 10 mg/kg, po; format: ADME, organism-based; conditions: in vivo; outline: as §2
[13] = Clearance in cynomolgus monkey at 10 mg/kg, po; format: ADME, organism-based, Macaca fascicularis; conditions: in vivo; outline: as §2
[14] = Oral bioavailability in cynomolgus monkey at 10 mg/kg; format: ADME, organism-based, Macaca fascicularis; conditions: in vivo; outline: as §2
Rattus norvegicus [15] = experiment: Inhibition of IL12/IL18-induced IFNgamma production in Lewis rat at 1 mg/kg, po pretreated for 1 hr followed by IL12 stimulation for 1 hr and subsequent IL18 addition and measured after 3 hrs by ELISA relative to control; format: functional
Outline: (§3)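 Rats were dosed in 5:5:90 TPGS/EtOH/PEG300, challenged with IL-12 1 h later and with IL-18 a further hour later. Plasma was collected 5 h after dosing for IFNγ levels. Inhibition is relative to vehicle.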

[16] = AUC (0 to 24 hrs) in rat at 10 mg/kg, po; format: ADME, organism-based; set-up: time < 24 hr, dose 10 mg/kg, route oral; conditions: in vivo; outline: as §2
[17] = Cmax in dog at 10 mg/kg, po; format: ADME, organism-based, Canis lupus familiaris; set-up: dose 10 mg/kg, route oral; conditions: in vivo; outline: as §2
Rattus norvegicus [18] = experiment: Inhibition of IL12/IL18-induced IFNgamma production in Lewis rat at 10 mg/kg, po pretreated for 1 hr followed by IL12 stimulation for 1 hr and subsequent IL18 addition and measured after 3 hrs by ELISA relative to control; format: functional; outline: as §3
[19] = Cmax in rat at 10 mg/kg, po; format: ADME, organism-based; set-up: dose 10 mg/kg, route oral; conditions: in vivo; outline: as §2
Rattus norvegicus [20] = experiment: Antiarthritic activity in incomplete Freund's adjuvant-induced Lewis rat arthritis model assessed as reduction in paw volume at 5 to 10 mg/kg, po bid for 20 days by plethysmometric method; format: functional, organism-based
Outline: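 Rat adjuvant arthritis. Adjuvant was given on day zero. Compound was dosed twice daily from day 0 to day 20 in 5:5:90 TPGS/EtOH/PEG300. Paw volume was measured periodically.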

[21] = AUC (0 to 24 hrs) in dog at 10 mg/kg, po; format: ADME, organism-based, Canis lupus familiaris; set-up: time < 24 hr, dose 10 mg/kg, route oral; conditions: in vivo; outline: as §2
[22] = Clearance in mouse at 2 mg/kg, iv; conditions: in vivo
[23] = Clearance in dog at 10 mg/kg, po; format: ADME, organism-based, Canis lupus familiaris; conditions: in vivo; outline: as §2
Rattus norvegicus [24] = experiment: Inhibition of IL12/IL18-induced IFNgamma production in po dosed Lewis rat pretreated for 1 hr followed by IL12 stimulation for 1 hr and subsequent IL18 addition and measured after 3 hrs by ELISA; format: functional, organism-based; outline: as §3
[25] = Cmax in mouse at 10 mg/kg, po; format: ADME, organism-based; set-up: dose 10 mg/kg, route oral; conditions: in vivo; outline: as §2
[26] = Oral bioavailability in rat at 10 mg/kg; format: ADME, organism-based; conditions: in vivo; outline: as §2
[27] = Aqueous solubility of the compound at pH 6.5; format: physicochemical; conditions: buffer
[28] = Aqueous solubility of the compound at pH 1; format: physicochemical; conditions: buffer
[29] = Permeability of the compound in human Caco2 cells; format: ADME, cell-based; conditions: Caco-2, read-out: permeability

Row | Compound | pKi [1] | pIC50 [3] | pIC50 [4] | IC50 [4] | further results
1 | CNc1cc(Nc2cccn(C3CC3)c2=O)nn2c(C(=O)NC3CC3)cnc12 | 9.48 | 6.88 | 6.09 | – | Stability [2]: 71%; Stability [5]: 39%; Stability [6]: 88%
2 | CNc1cc(Nc2cccn(-c3ccccn3)c2=O)nn2c(C(=O)N[C@@H]3C[C@@H]3F)cnc12 | – | – | – | – | bioavailability [7]: 86%; AUC(0-t) at 24 h [8]: 11 µM·h; Cmax [9]: 1.8 µM; AUC(0-t) at 24 h [10]: 19 µM·h; bioavailability [11]: 50%; CL/F [12]: 7.8 mL/min/kg; CL/F [13]: 17 mL/min/kg; bioavailability [14]: 46%; inhibition in vivo at 1 mg/kg (Rattus norvegicus [15]): 45%; AUC(0-t) at 24 h [16]: 57 µM·h; Cmax [17]: 0.93 µM; inhibition in vivo at 10 mg/kg (Rattus norvegicus [18]): 77%; Cmax [19]: 9.4 µM; Activity (Rattus norvegicus [20]): Active; AUC(0-t) at 24 h [21]: 8 µM·h; clearance [22]: 16 mL/min/kg; CL/F [23]: 25 mL/min/kg; inhibition (Rattus norvegicus [24]): Dose-dependent effect; Cmax [25]: 15 µM; bioavailability [26]: 114%
3 | CNc1cc(Nc2cccn(-c3cccc(F)n3)c2=O)nn2c(C(=O)N[C@@H]3C[C@@H]3F)cnc12 | 10.62 | 7.92 | 6.87 | – | –
4 | CNc1cc(Nc2cccn(-c3ccc(C#N)cc3)c2=O)nn2c(C(=O)NC3CC3)cnc12 | 9.70 | 7.05 | 6.57 | – | Stability [2]: 77%; solubility [27]: < 1 µg/mL; solubility [28]: 2 µg/mL (≈ 4.54 µM); Stability [5]: 71%; Stability [6]: 92%
5 | CNc1cc(Nc2cccn(-c3cc(C)n(C)n3)c2=O)nn2c(C(=O)N[C@@H]3C[C@@H]3F)cnc12 | 10.82 | 7.66 | 7.05 | – | –
6 | CNc1cc(Nc2cccn(-c3ccccn3)c2=O)nn2c(C(=O)NCC(C)(C)CO)cnc12 | 9.54 | 7.08 | 6.55 | – | –
7 | CNc1cc(Nc2cccn(-c3ccncc3)c2=O)nn2c(C(=O)NC3CC3)cnc12 | 9.54 | 6.83 | 6.46 | – | Papp [29]: 3.8 ×10⁻⁶ cm/s
8 | CNc1cc(Nc2cccn(-c3ncccc3F)c2=O)nn2c(C(=O)NC3CC3)cnc12 | 9.92 | 7.21 | 6.50 | – | Papp [29]: 5.9 ×10⁻⁶ cm/s
9 | CNc1cc(Nc2cccn(-c3ccc(F)cn3)c2=O)nn2c(C(=O)N[C@@H]3C[C@@H]3F)cnc12 | 10.46 | 7.59 | 7.07 | – | –
10 | CNc1cc(Nc2cccn(-c3ccc(C)nn3)c2=O)nn2c(C(=O)NC3CC3)cnc12 | 10.04 | 6.83 | 6.61 | – | –
11 | CNc1cc(Nc2cccn(-c3ccc(C(C)(C)O)cc3)c2=O)nn2c(C(=O)NC3CC3)cnc12 | 10.15 | 6.95 | 6.09 | – | –
12 | CNc1cc(Nc2cccn(-c3ccc(C)nn3)c2=O)nn2c(C(=O)N[C@@H]3C[C@@H]3F)cnc12 | 10.74 | 7.39 | 7.20 | – | –
13 | CNc1cc(Nc2cccn(-c3ccc(F)cn3)c2=O)nn2c(C(=O)NC3CC3)cnc12 | 9.82 | 7.00 | 6.63 | – | –
14 | CNc1cc(Nc2cccn(C)c2=O)nn2c(C(=O)NC3CC3)cnc12 | 9.13 | 6.21 | – | Nd(Insoluble) | Stability [2]: 63%; Stability [5]: 10%; Stability [6]: 56%
15 | CNc1cc(Nc2cccn(-c3cc(C)n(C)n3)c2=O)nn2c(C(=O)NC3CC3)cnc12 | 9.32 | 6.87 | 6.47 | – | Papp [29]: 14.2 ×10⁻⁶ cm/s
16 | CNc1cc(Nc2cccn(-c3ccccn3)c2=O)nn2c(C(=O)NC3CCC3)cnc12 | 9.59 | 7.22 | 6.42 | – | –
17 | CNc1cc(Nc2cccn(-c3ccccn3)c2=O)nn2c(C(=O)NC3CC3)cnc12 | 9.47 | 7.03 | 6.40 to 6.42 | – | Papp [29]: 16.9 ×10⁻⁶ cm/s
18 | CNc1cc(Nc2cccn(-c3ccccn3)c2=O)nn2c(C(=O)NC(C)C)cnc12 | 9.89 | 6.82 | 6.12 | – | –
19 | CNc1cc(Nc2cccn(-c3cccc(F)n3)c2=O)nn2c(C(=O)NC3CC3)cnc12 | 9.66 | 7.15 | 6.43 | – | –
20 | CNc1cc(Nc2cccn(-c3ncc(F)cn3)c2=O)nn2c(C(=O)NC3CC3)cnc12 | 9.42 | 6.63 | 6.33 | – | –
